An excerpt weighted towards active compounds, which were near 6.4% of everything screened.
Ecoli WT expand: blocks growth of wild type E. coli BW25113 | OD600 absorbance | growth inhibition, % at 100 µM | 98,000 compounds, 0.15% hits;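 active means growth inhibition above about 50% at one test dose, limit read from the data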;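 further: growth measured after 20 h incubation at 37 °C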
Lung fibro prol: blocks proliferation of human lung fibroblasts; LL 47 human lung fibroblast viability, ATP luminescence; hits give low values; viability, % at 10 µM; 85,000 compounds, 1.1% hits; AID 719;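 active means viability at or below 50% in the single dose screen; inactive means viability above 50%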;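 further: compound exposure lasted 72 h before the ATP readout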
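Assay system: human lung fibroblast line LL 47, low passage. Input: 1,150 fibroblasts seeded per well. Times: overnight cell rest, 72 h compound treatment at 37 °C. Evaluation: % viability of median cell-only signal. Technique: luminescent ATP detection, CellTiter-Glo. Control set: cell-only wells, no compound.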
HUVEC inhibit: human endothelial cell proliferation inhibition | 86,000 compounds, 1.1% hits | viability, % at 10 µM (by protocol) | HUVEC proliferation, CellTiter-Glo luminescence, 72 h; hits give low values;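 active means viability at or below 30%; inactive means viability above 30%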
Jurkat tox 60K: cytotoxic compounds reducing Jurkat cell viability. inhibition, % at 4 µM. AID 463. Jurkat E6.1 viability, ATP luminescence, 48 h. 56,000 compounds, 1.2% hits;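 active means inhibition above the mean inhibition of all tested compounds plus 3 SD, cut at about 28% in these data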
H69AR inhibit: growth inhibitors of human H69AR lung tumor cells | AID 598 | viability, % at 10 µM | 85,000 compounds, 6% hits | H69AR lung tumor viability, ATP luminescence, 72 h; hits give low values;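 active means viability at or below 40%; inactive means viability above 40%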;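 further: multidrug resistant small cell line overexpressing MRP-1 efflux transporter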
Ecoli tolC: E. coli tolC mutant growth inhibition; E. coli BW25113 tolC mutant growth, OD615; growth inhibition, % at 10 µM (by protocol); 65,000 compounds, 2.2% hits;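 active means growth inhibition at or above a cutoff equal to the mean over every tested compound plus 3 SD, cut at about 60% in these data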;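 further: growth measured after 20 h incubation at 37 °C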
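test system = E. coli BW25113 ΔtolC::kan bacteria | medium = LB with kanamycin 50 µg/mL | signal = OD at 615 nm | schedule = 37 °C, 20 h exposure | evaluation = % inhibition of E. coli growth | compound dosing = one dose of 10 µM final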
Large screens that a line does not name were inactive.

COc1ccc2c(c1)CCc1c(C(=O)Nc3cc(C)n(Cc4ccc(Cl)cc4)n3)noc1-2	H69AR inhibit 5.3
N#Cc1nc(-c2cccs2)oc1NCCCN1CCOCC1	none
C/C(=N/NC(=O)c1cc2ccccc2cc1O)C1C(=O)c2ccccc2C1=O	H69AR inhibit 36 (no result: Jurkat tox 60K, Ecoli tolC)
CCCc1cc(C(=O)Cc2ccc(F)cc2)c(O)cc1O	H69AR inhibit 15.4 (no result: Jurkat tox 60K)
CCOc1ccc(CN2CCN(c3cc(C)nc4c5c(C)cc(C)nc5nn34)CC2)cc1	H69AR inhibit 32
CCOC(=O)COc1ccc(S(=O)(=O)Nc2cccc(SC)c2)cc1	Lung fibro prol 47, HUVEC inhibit 14 (no result: Jurkat tox 60K, Ecoli tolC)
Cc1cnc(NC(=O)CCCc2nc3ccccc3s2)s1	Lung fibro prol 35, HUVEC inhibit 30 (no result: Jurkat tox 60K, Ecoli tolC)
Cc1nnc(SCCN2CCOCC2)n1C	none (no result: Ecoli WT expand, Jurkat tox 60K)
Cc1c(C(=O)N2CCOCC2)sc2nc(-c3ccccc3)cn12	none
CCC(C)(C)n1nnnc1CN1CCN(c2nc3cc(OC)ccc3cc2C#N)CC1	none
CCc1cc(C(=O)Cc2ccc(F)cc2)c(O)cc1O	Ecoli tolC 90.9 (no result: Ecoli WT expand)
O=C(COc1ccccc1Cl)Nc1ccc(Cl)cn1	none
CCOC(=O)CN1C2=NCCN2c2ccccc21	none
CCNc1nc(NC(C)(C)C)nc(N(C#N)CC)n1	H69AR inhibit 33.5
CCOc1cc(/C=C2/C(=N)N3C=CSC3=NC2=O)ccc1OCCCOc1ccccc1C	Lung fibro prol 32.5, HUVEC inhibit 17.8, H69AR inhibit 6.5 (no result: Jurkat tox 60K, Ecoli tolC)
O=C(Nc1ccc(S(=O)(=O)N2CCOCC2)cc1)c1ccco1	none
CCOC(=O)N1CCC(NC(=O)CSc2cc(=O)n(C)c3ccc(Cl)cc23)CC1	none (no result: Ecoli WT expand)
CC(C(=O)NCc1ccc2c(c1)OCO2)N1c2cccc3cccc(c23)S1(=O)=O (configuration not stated)	none
C=C(C)C1CCC(C)=C1COC(=O)Nc1ccccc1 (configuration not stated)	Ecoli tolC 78 (no result: Lung fibro prol, HUVEC inhibit, H69AR inhibit)
CCCCOC(=O)Cn1c(=N)n(CCN2CCOCC2)c2ccccc21	none (no result: Ecoli WT expand, Jurkat tox 60K)
c1cc2c(cc1C1=Nn3c(nnc3C3CCCCC3)SC1)OCO2	H69AR inhibit 29 (no result: Jurkat tox 60K)
COC(=O)c1cc(Br)c(=O)n(-c2cc(C)on2)c1	none (no result: Jurkat tox 60K)
Cn1c2c(c(=O)n(C)c1=O)C(c1ccccc1OC(F)F)C1=C(CCCC1=O)N2 (configuration not stated)	none
Cn1c(=O)c2c3c(sc2n2c(SCC(N)=O)nnc12)CC(C(C)(C)C)CC3 (configuration not stated)	none (no result: Jurkat tox 60K)
Cc1cc(Cl)ccc1OCC(=O)NCc1ccncc1	none (no result: Jurkat tox 60K, Ecoli tolC)
Cc1ccc(N(CC(O)Cn2c3ccccc3c3ccccc32)S(C)(=O)=O)c(C)c1 (configuration not stated)	H69AR inhibit 17 (no result: Jurkat tox 60K, Ecoli tolC)
COc1ccc(C(=O)C(CN2CCCC2)c2ccccc2)cc1 (configuration not stated)	Lung fibro prol 10.4, H69AR inhibit 1.2 (no result: Jurkat tox 60K)
Cc1nnc(SCc2ccccc2)nc1/C=C/NOCc1ccc(Cl)cc1Cl	H69AR inhibit 2.3 (no result: Jurkat tox 60K, Ecoli tolC)
O=C(COc1ccc(Cl)cc1Cl)Nc1ccccn1	Lung fibro prol 48.4
CCSc1nnc(NC(=O)CCc2ccccc2)s1	none
COc1ccc(C(O)c2nc3ccccc3n2C)cc1OC (configuration not stated)	Jurkat tox 60K 54
Cc1ccccc1-n1nnnc1Sc1nnnn1-c1ccccc1	Lung fibro prol 21.4, HUVEC inhibit 28.3, H69AR inhibit 2.7 (no result: Jurkat tox 60K, Ecoli tolC)
Cc1cc(C)n(-c2nc(NCC(C)O)c3c4c(sc3n2)COC(C)(C)C4)n1 (configuration not stated)	none (no result: Jurkat tox 60K, Ecoli tolC)
O=C(Nn1nnnc1Nc1ccccc1)C12CC3CC(CC(C3)C1)C2	none (no result: Jurkat tox 60K)
Cc1ccccc1OCC(O)Cn1c2ccccc2c2ccccc21 (configuration not stated)	none (no result: Lung fibro prol, HUVEC inhibit, Jurkat tox 60K, H69AR inhibit, Ecoli tolC)
COc1ccc2[nH]c(=O)c(CN(CCc3ccccc3)Cc3nnnn3CC3CCCO3)cc2c1 (configuration not stated)	H69AR inhibit 27
Cn1c(CCN2CCN(c3ccc(F)cc3)CC2)nc2cc(NC(=O)c3ccco3)ccc21	none
Cc1cc(NC(c2cccnc2)c2ccc3cccnc3c2O)no1 (configuration not stated)	Lung fibro prol 3.9, Jurkat tox 60K 37, H69AR inhibit 31
Nc1nc(Nc2ccccc2)nc2ccccc12	none
CCOC(=O)CN1C(=O)C(=O)c2cccc(C)c21	H69AR inhibit 33.2
